Consider 167 variants from the RNAGym collection of RNA variant scans (doi:10.1126/science.aae0568).

The chains are these.
B1: tRNA (parent)
chain: GUUCCGUUGGCGUAAUGGUAACGCGUCUCCCUCCUAAGGAGAAGACUGCGGGUUCGAGUCCCGUACGGAACG

Fewer inactive variants are shown than the library holds.

The variants in this data set derive from B1. In words: yeast fitness relative to wild type (ratio to wild type); higher = fitter; tRNA-Arg(CCU), competitive growth, 37 C, YPD. An outline of the steps: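 Start and end populations of a pooled competition were compared by 100-nucleotide paired-end sequencing of gene amplicons. The Saccharomyces cerevisiae strains carried tRNA-Arg(CCU) gene variants at the native genomic locus, synthesised with a 3% per-site mutation rate at 69 sites, and competed in YPD at 37°C for 24 hours in six parallel replicates. Darwinian fitness relative to wild type was based on the change in genotype frequencies. Genotypes required ≥ 100 starting reads, and estimates < 0.5 were set to 0.5.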
As to U16A C34A A36C A37G G56C C66A, the yeast fitness was ≤ 0.5. To A15U U28A G68C belongs ≤ 0.5. With U16A U32C C34U the figure was ≤ 0.5; with U16A A21G C34A C49G C62U, ≤ 0.5; with A15U U35A A43U C46U, 0.695. With A15U U19A A20G G41A C60G A65G the figure was ≤ 0.5. For the variant U16A C29G C30U A40U A70G, the yeast fitness was ≤ 0.5. With U16A C24U C34A the figure was 0.656.

Regarding A15U U19A A20G A40U A43U C60G C62U, the yeast fitness came out at 0.518. U16C A21U C30U C34G A36C: the yeast fitness is ≤ 0.5. To U16C A21U C31G belongs 0.537.

For the variant A15U U26A C55A A70C, the yeast fitness is ≤ 0.5.

A15U U53G: the yeast fitness stood at 0.539. To A15U U53C belongs 0.71; to U16A A37U G56A C62A A69G, ≤ 0.5; to U16C C30U C46A, 0.768. With U16C A40U A65U the figure was 0.588.

Take U16C A37U: the yeast fitness was 0.683. For the variant U16C A37C, the yeast fitness was found to be 0.678. With U16A C24U the figure was 1.06; with A15U G63A, 0.675; with A15U G38C G39A A43C C61U, ≤ 0.5. To A15U U54A belongs 0.53; to A15U G25A C27A C33U, 0.512; to U16A G39C U54C C55U, ≤ 0.5.

For the variant U16A C60A G67C, the yeast fitness was ≤ 0.5. To U16A C49U G67A belongs 0.67; to U16A G17C A43U A45C C46A C62G, ≤ 0.5. To U16C A36U A65U belongs ≤ 0.5; to U16C C60A C62U, 0.55. For the variant A15U G38C, the yeast fitness turned out to be 0.699. To U16A A20G C27U G41C C55U A69U belongs ≤ 0.5; to U16A C34A U64C, 0.513; to U16C A42G, 0.904.

For A15U G38C G39A A43C C60G, the yeast fitness stood at 0.569.

U16A G38A C62A A69U: the yeast fitness was ≤ 0.5. U16A C24G C49G U53C: the yeast fitness is ≤ 0.5. Regarding A15U G52C, the yeast fitness was ≤ 0.5.

A15U G52A: the yeast fitness came out at 0.606.

Regarding A15U G23A C34A C49G A57G, the yeast fitness stood at 0.57. To A15U G67C belongs 0.657; to A15U G67A, 0.654; to U16C A43C A45U C49G, 0.722. To U16C C29G C60U belongs 0.638; to U16A C31A A69U, 0.62; to U16A C46G, 0.951. With U16C A40C A57U the figure was 0.575; with U16C C24U C30U C62A, ≤ 0.5; with U16A C34G U47A G52C, ≤ 0.5. Consider U16A G52A A57C C66U, for which the yeast fitness was ≤ 0.5. With U16A C60G G67A the figure was ≤ 0.5; with A15U U32A G44A A65C, ≤ 0.5. Take U16C C31G: the yeast fitness was 0.838. To U16C G44A belongs 1.06. With U16C A57U the figure was 0.686; with U16A C34U, 0.663. To U16C C30U C34G C49A A70U belongs ≤ 0.5. A15U U47G A57C: the yeast fitness was ≤ 0.5. With U16A C61A C66U A69C the figure was 0.697; with U16C C29U C62U, 0.508. To U16C G25C U53A belongs ≤ 0.5; to U16A C31A G67U, ≤ 0.5; to U16C C22G C66U, 0.721.

For U16A G38C C61U U64C, the yeast fitness is ≤ 0.5.

With U16A A36U, the yeast fitness turned out to be 0.552. With U16A G23A C33A A65G the figure was ≤ 0.5; with U16A G25C G48A U59A, ≤ 0.5; with U16A A20U C24G C31A C33G C61A G67C, ≤ 0.5. To U16A A57U A69U belongs 0.526; to U16A U32C A42U, 0.637; to U16A U54G, 0.536. As for U16A U54A, the yeast fitness worked out at 0.573. To A15U G39A A57U C62G belongs 0.502; to U16A C33A C34A C62A, ≤ 0.5. With U16C A40U G52A C55A G56C the figure was ≤ 0.5.

For the variant U16A G67U, the yeast fitness amounted to 0.85. With U16A G67A the figure was 0.926; with U16A A20G C34U G56C, 0.509. To U16A C31A G51A belongs 0.552; to U16C C29G U53A, ≤ 0.5. To U16C C31U C33A C34G U35A G52A G67A belongs ≤ 0.5; to U16A A70U, 1.03; to U16A A70C, 0.897. For A15U U26A C29G G50A C61G G63C, the yeast fitness was 0.57.

As to U16C G41A C49U, the yeast fitness was 0.605. To U16C A65G A70C belongs 0.786; to U16A G56C A57U C60U, ≤ 0.5; to U16C C55U A69U, 0.629.

Consider U16C C29A C55G A70U, for which the yeast fitness was ≤ 0.5. To A15U U16A G18A C60U belongs ≤ 0.5; to U16A G41A A69C, 0.631; to U16A C30G A37C, ≤ 0.5. Turning to A15U U26A A37G U64A, the yeast fitness was ≤ 0.5.

U16A C24U C34A A65G G67A: the yeast fitness was ≤ 0.5.

U16C C31U C55U: the yeast fitness stood at 0.659. To U16C A36U G63A belongs 0.772; to U16A U35A A57G C62G, ≤ 0.5; to A15U U16G C55A A57C U59C A65G, ≤ 0.5. To U16C G25C C34U belongs 0.544; to U16A G50C C66G, ≤ 0.5.

On to U16A C29G C30U A40U, for which the yeast fitness is ≤ 0.5. With U16A G18C G48C, the yeast fitness was found to be 0.646.

In the case of U16A A43U C62G C66A A69C, the yeast fitness was ≤ 0.5.

With U16C C29G, the yeast fitness is 0.619. U16A G17A A20G C22G C61U G68C: the yeast fitness was determined as 0.559.

Consider U16A C49U, for which the yeast fitness is 0.946. With U16C A37C C55G C62U the figure was ≤ 0.5.

As for U16A C33A C34A, the yeast fitness was ≤ 0.5. Consider U16A G50C A65G, for which the yeast fitness was ≤ 0.5.

As for U16C G18A C24G A45U U59G G68C, the yeast fitness was found to be 0.537. To U16A G23C U26A C29U A42U G48A G67A belongs ≤ 0.5. To U16A C46U G51C belongs 0.769; to U16A G18C A20G C22U U54G C55A, 0.512. To A15U G41C G56C belongs ≤ 0.5; to U16A C30G C34G A42U C66U, ≤ 0.5; to U16A G17A C22G C61U, ≤ 0.5. With U16C A21U, the yeast fitness amounted to 0.756. To U16C C24A belongs 0.668.

U16C C24U: the yeast fitness stood at 0.882. As for U16A A37C C55U, the yeast fitness was ≤ 0.5.

As to U16A U32A A40C C62U, the yeast fitness was ≤ 0.5. To U16C A20U C30U G39C A45G A69C belongs 0.592; to U16A U19A A69C, 0.747; to A15U G41C, 0.784. To A15U U16A C27G belongs 0.59; to U16A C27G A36U, ≤ 0.5; to U16C C60G A65G, ≤ 0.5. With U16A C27G A42U U53C the figure was ≤ 0.5; with A15U U19A C24A C34U A40C, ≤ 0.5. Turning to A15U G23C C33A G63A, the yeast fitness is ≤ 0.5. To U16C C34G belongs 0.609; to U16C C34U, 0.759; to U16C C55A A57C, ≤ 0.5. To U16C C55A A57U belongs ≤ 0.5.

Turning to U16A C24U C34A A65G, the yeast fitness turned out to be 0.716.

As to U16A C22U U26C U54G A65G C66A, the yeast fitness was ≤ 0.5. To U16A A21C A45U C60U G67C belongs ≤ 0.5; to U16A A37G C62U, 0.543; to U16A C34A A40U G44A, ≤ 0.5. With U16C C46U A69C the figure was 0.783; with U16C A20C A36U C61U, ≤ 0.5. For U16A C24G C46U G50C C55U A57U C62G A70U, the yeast fitness is ≤ 0.5.

With U16C A40C A57G C61U, the yeast fitness was ≤ 0.5. To A15U G38A C46G G56C belongs ≤ 0.5; to U16C A70U, 0.902. With U16A C24U C61G A65G the figure was ≤ 0.5. With U16A G48A the figure was 0.896.

As for U16A G48C, the yeast fitness is 0.967.

As to U16A A69C, the yeast fitness worked out at 0.969. To U16A A69G belongs 0.853; to U16A A21U C24A G52A, ≤ 0.5; to U16A C27U G38A, ≤ 0.5. With U16C C46G C55G C60G the figure was 0.615. To U16C C22G C27G U53C C61A G68A belongs ≤ 0.5; to U16C C33G G39C A69C, ≤ 0.5; to U16C A20U U32C, 0.615. As for A15U G52A C61G, the yeast fitness was determined as 0.596. To U16C C30U G41C belongs ≤ 0.5; to U16A C60U, 0.805.

Take A15U U19A A20G A40U A43U: the yeast fitness was 0.542. With U16A G17A C66G A70U the figure was 0.634; with U16A C33U A45G C49A U53A, ≤ 0.5. With A15U G51A the figure was 0.722. To A15U G51C belongs 0.555; to U16A A37G, 0.79.

Turning to U16A A37U, the yeast fitness came to 0.739. To U16A C49U A69U belongs 0.647.
